Reference: ChEMBL document CHEMBL1138513, “Glucose promoiety enables glucose transporter mediated brain uptake of ketoprofen and indomethacin prodrugs in rats” (J Med Chem, 2009)

Experiments:
[1] = molecular target: T1, Solute carrier family 2, facilitated glucose transporter member 1 (Rattus norvegicus) (UniProt P11167); assay: Inhibition of GluT1-mediated [14C]D-glucose uptake in Wistar rat brain at 80 uM after 30 seconds perfusion measured after drug washout from brain capillary 30 seconds before [14C]D-glucose challenge
T1 sequence (whole entry): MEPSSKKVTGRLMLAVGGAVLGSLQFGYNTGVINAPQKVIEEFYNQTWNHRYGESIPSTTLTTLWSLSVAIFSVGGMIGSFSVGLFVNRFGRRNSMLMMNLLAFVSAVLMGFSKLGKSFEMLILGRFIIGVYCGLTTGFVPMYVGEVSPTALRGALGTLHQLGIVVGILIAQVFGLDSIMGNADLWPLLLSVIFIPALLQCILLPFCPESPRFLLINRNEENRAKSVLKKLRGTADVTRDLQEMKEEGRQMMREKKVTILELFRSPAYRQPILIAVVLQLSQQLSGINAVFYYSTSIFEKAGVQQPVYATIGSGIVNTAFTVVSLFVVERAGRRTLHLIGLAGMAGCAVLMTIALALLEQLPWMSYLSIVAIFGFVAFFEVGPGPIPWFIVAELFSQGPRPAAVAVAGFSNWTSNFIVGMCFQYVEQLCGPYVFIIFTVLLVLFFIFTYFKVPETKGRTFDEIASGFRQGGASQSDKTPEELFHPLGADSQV
Procedure, shortened: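 Reversibility test in male Wistar rats. Brain perfused first with prodrug at 80 µM for 30 s, then with prodrug-free medium for 30 s to wash the capillaries, then with 0.2 µCi/mL [14C]D-glucose for 30 s. PA product of [14C]D-glucose then determined.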

[2] = Metabolic stability in rat liver homogenate assessed as half life by HPLC; type: ADME, tissue-based
Procedure, shortened: (§1)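 Prodrug incubated at 37 °C in rat brain homogenate diluted to 20% (v/v), or in liver homogenate diluted to 50% (v/v), in isotonic 0.16 M phosphate buffer, pH 7.4. Aliquots quenched with acetonitrile and centrifuged; remaining prodrug and released parent drug measured by HPLC. Pseudo-first-order t1/2 reported; mean ± sd, n = 3.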

[3] = (§2) Metabolic stability in rat brain homogenate assessed as half life by HPLC; type: ADME, tissue-based; procedure, shortened: as §1
[4] = Chemical stability in aqueous phosphate buffer at pH 7.4 assessed as half life by HPLC; type: physicochemical
Procedure, shortened: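 Prodrug dissolved in preheated 0.16 M phosphate buffer, pH 7.4, ionic strength 0.5, held at 37 °C in a water bath. Samples taken at intervals and remaining prodrug measured by HPLC. Pseudo-first-order t1/2 taken from the slope of log remaining prodrug versus time; mean ± sd, n = 2.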

Brain [5] = assay: Drug uptake in Wistar rat brain at 1000 uM by perfusion technique; type: ADME, tissue-based; conditions: in vivo
Procedure, shortened: (§3)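 In situ brain perfusion via the right common carotid artery in adult male Wistar rats (200-230 g) under ketamine/xylazine ip. Prodrug in perfusion medium with 1% DMSO, pH 7.4, perfused 60 s at 37 °C, then washed with cold (5 °C) prodrug-free medium for 30 s. Brain hemisphere analysed by HPLC; uptake in pmol/mg/min, mean ± sd, n = 3.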

[6] = molecular target: T1, Solute carrier family 2, facilitated glucose transporter member 1 (Rattus norvegicus); assay: (§4) Inhibition of GluT1-mediated [14C]D-glucose uptake in Wistar rat brain by perfusion technique
Procedure, shortened: (§5)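 Rat brain PA product of 0.2 µCi/mL [14C]D-glucose measured by in situ perfusion with prodrug co-perfused at concentrations from 0.1 to 1000 µM or 0.01 to 80 µM. IC50 obtained by nonlinear regression; mean ± sd, n = 2.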

[7] = molecular target: T2, Solute carrier family 2, facilitated glucose transporter member 1 (Rattus norvegicus, UniProt P11167); assay: as §4; procedure, shortened: as §5
T2 sequence (P11167 whole entry): T1 sequence (whole entry)

Brain [8] = assay: Drug uptake in Wistar rat brain at 450 uM by perfusion technique; type: ADME, tissue-based; conditions: in vivo; procedure, shortened: as §3
Brain [9] = assay: Drug uptake in Wistar rat brain at 150 uM by perfusion technique; type: ADME, tissue-based; conditions: in vivo; procedure, shortened: as §3
Brain [10] = assay: Drug uptake in Wistar rat brain at 150 uM by perfusion technique […]; type: ADME, tissue-based; conditions: in vivo
Procedure, shortened: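 Carrier-mediated uptake blocked nonspecifically by cold in male Wistar rats. Capillaries first washed 30 s with 5 °C prodrug-free medium, then perfused 60 s with 5 °C prodrug solution at 150 µM, then washed again with cold medium. Brain prodrug measured by HPLC; mean ± sd, n = 3.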

Brain [11] = assay: Drug uptake in Wistar rat brain at 3500 uM by perfusion technique; type: ADME, tissue-based; conditions: in vivo; procedure, shortened: as §3
[12] = molecular target: T1, Solute carrier family 2, facilitated glucose transporter member 1 (Rattus norvegicus); assay: Inhibition of GluT1-mediated [14C]D-glucose uptake in Wistar rat brain at 80 uM by perfusion technique
Brain [13] = assay: Drug uptake in Wistar rat brain at 15000 uM by perfusion technique; type: ADME, tissue-based; conditions: in vivo; procedure, shortened: as §3
Brain [14] = assay: Drug uptake in Wistar rat brain at 150 uM by perfusion technique in presence of D-glucose; type: ADME, tissue-based; conditions: in vivo
Procedure, shortened: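 Male Wistar rats, in situ carotid brain perfusion. Prodrug at 150 µM given for 60 s at 37 °C in perfusion medium (1% DMSO, pH 7.4) with 50 mM D-glucose added, followed by a 30 s cold prodrug-free wash. Brain prodrug measured by HPLC; uptake in pmol/mg/min, mean ± sd, n = 3.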

Brain [15] = assay: as §2; type: ADME, tissue-based; procedure, shortened: as §1
[16] = molecular target: T1, Solute carrier family 2, facilitated glucose transporter member 1 (Rattus norvegicus); assay: Inhibition of GluT1-mediated [14C]D-glucose uptake in Wistar rat brain at 20 mM by perfusion technique

Row | PA [1] | half-life [4] | Activity [6] | IC50 [7] | Drug uptake (Brain [9]) | Drug uptake (Brain [10]) | inhibition [12] | Drug uptake (Brain [14]) | Activity (Brain [15]) | Compound | other results
1 |  | 3 h |  |  |  |  |  |  | Unstable | COc1ccc2c(c1)c(CC(=O)OCC(=O)OC[C@H]1O[C@@H](O)[C@H](O)[C@@H](O)[C@@H]1O)c(C)n2C(=O)c1ccc(Cl)cc1 | 
2 | 0.0032 mL/s/g | 40.5 h | Dose-dependent effect | 0.71 µM | 1.993 pmol/mg/min | 0.599 pmol/mg/min | 96.7% | 1.806 pmol/mg/min |  | COc1ccc2c(c1)c(CC(=O)OC[C@H]1O[C@@H](O)[C@H](O)[C@@H](O)[C@@H]1O)c(C)n2C(=O)c1ccc(Cl)cc1 | 

The next lines start with the compound.

Row | Compound | PA [1] | half-life [4] | Activity [6] | IC50 [7] | Drug uptake (Brain [9]) | Drug uptake (Brain [10]) | inhibition [12] | Drug uptake (Brain [14]) | Activity (Brain [15]) | other results
3 | CC(C(=O)OC[C@H]1O[C@@H](O)[C@H](O)[C@@H](O)[C@@H]1O)c1cccc(C(=O)c2ccccc2)c1 (some centres not stated) | 0.0033 mL/s/g | 88.5 h | Dose-dependent effect | 32.9 µM | 1.33 pmol/mg/min | 0.515 pmol/mg/min | 75.5% | 0.513 pmol/mg/min |  | half-life [2]: 8.6 min; half-life [3]: 0.725 h; Drug uptake (Brain [5]): 7.78 pmol/mg/min; Drug uptake (Brain [8]): 3.55 pmol/mg/min; Drug uptake (Brain [11]): 20.77 pmol/mg/min; Drug uptake (Brain [13]): 93.21 pmol/mg/min
4 | OC[C@H]1OC(O)[C@H](O)[C@@H](O)[C@@H]1O (some centres not stated) |  |  |  |  |  |  |  |  |  | inhibition [16]: 73.8%
5 | COc1ccc2c(c1)c(CC(=O)OC(C)C(=O)OC[C@H]1O[C@@H](O)[C@H](O)[C@@H](O)[C@@H]1O)c(C)n2C(=O)c1ccc(Cl)cc1 (some centres not stated) |  | 9.5 h |  |  |  |  |  |  | Unstable | 
